Screening data from PubChem BioAssay.
Sampled rows, rich in hits. Any-hit rate of the full collection: about 0.96%.
T cell HTS – T cell immune modulators affecting CD8 T cell-vesicle binding. 2C CD8+ T cell-vesicle binding, flow cytometry; hits give low values. response (vesicle binding), % at 7 µM. AID 2052. 0.068% of 330,000 active;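 active = response, share of CD8 T cells binding vesicles, and their 90th percentile fluorescence all below set limits, cut at about 80% in these data, passing the limit was not always enough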;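 also: values below 100% mean blocked vesicle binding to the CD8+ T cells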
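Material: murine 2C transgenic CD8+ T lymphocytes / Also added: QL9-peptide-loaded Drosophila micro-vesicles bearing Ld, ICAM-1 and B7-1 / Schedule: binding step 1.5 h, 37 °C, antibody labelling 20 min, ice / Signal: flow cytometry, PE anti-B7-1 (FL2) versus Alexa647 anti-CD8 (FL8), PFA-fixed / Evaluation: percent CD8+ FL2 mean versus row control / Benchmarks: naked versus QL9-loaded vesicles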
RPL19A-GFP yeast – modulators of TOR pathway RPL19A-GFP in S. cerevisiae; S. cerevisiae RPL19A-GFP strain, flow cytometry, 3 h; hits give low values; percent response vs DMSO, % at 10 µM; 0.3% of 330,000 active; AID 2025;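 active = percent response vs DMSO below 50%; inconclusive = fewer than 70 events counted for the yeast strain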;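 also: median channel GFP fluorescence of the barcoded RPL19A-GFP strain; lower means less RPL19A-GFP as with rapamycin TOR inhibition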
AGP1 TOR yeast – yeast TOR pathway AGP1-GFP modulation; S. cerevisiae AGP1-GFP multiplex flow cytometry, 3 h; GFP as percent of DMSO wells; GFP response vs DMSO, % at 10 µM; 0.02% of 320,000 active; AID 2066;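 active = GFP response relative to DMSO above a set limit, near screen average plus 3 SD, cut at about 150% in these data; inconclusive = fewer than 70 cells counted for the yeast strain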;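 also: median GFP channel fluorescence of the gated AGP1 strain per well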
CIT2 TOR yeast – modulators of TOR pathway CIT2-GFP in S. cerevisiae; 0.065% of 320,000 active; S. cerevisiae CIT2-GFP strain, flow cytometry, 3 h; 100 means same as DMSO wells; AID 2029; GFP response vs DMSO, % at 10 µM;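 active = GFP response relative to DMSO above a set limit, near the screen mean plus 3 SD, cut at about 150% in these data; inconclusive = Fewer than 70 cells measured for a yeast strain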;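 also: ratio of well median GFP fluorescence to mean of DMSO wells on the plate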
LAP4-GFP MLPCN – alters LAP4-GFP fluorescence in TOR pathway yeast screen | 0.34% of 320,000 active | S. cerevisiae LAP4-GFP multiplex, flow cytometry GFP, 3 h; median GFP as percent of DMSO wells | GFP response vs DMSO, % at 10 µM;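 active = GFP response vs DMSO above a set limit, about the screen mean plus 3 SD, cut at about 150% in these data; inconclusive = under 70 cell events counted for the yeast strain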
MEP2 TOR yeast – modulators of TOR pathway MEP2-GFP in S. cerevisiae; S. cerevisiae MEP2-GFP strain, flow cytometry GFP, 3 h; 100% = DMSO control level; GFP response vs DMSO, % at 10 µM; 0.51% of 330,000 active;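 active = GFP response versus DMSO above a set limit, roughly screen mean plus 3 SD, cut at about 180% in these data; inconclusive = fewer than 70 cells counted for a yeast strain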;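 also: median GFP fluorescence of the barcode-gated MEP2-GFP cells per well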
A number is an active result; [ ] = dose if it differs, or a comment.

Oc1[nH]c(N=C2N=c3ccccc3=N2)c2ccccc12 was read as T cell HTS inactive, RPL19A-GFP yeast inactive, AGP1 TOR yeast inactive, CIT2 TOR yeast inconclusive, LAP4-GFP MLPCN inactive and MEP2 TOR yeast 191[may fluoresce violet].
For CCOc1cc2[nH]c(=S)n(CCCCC(=O)NCc3ccco3)c(=O)c2cc1OCC the results were T cell HTS inactive, RPL19A-GFP yeast inactive, AGP1 TOR yeast inactive, CIT2 TOR yeast inactive, LAP4-GFP MLPCN inactive and MEP2 TOR yeast inactive.
Screening O=S(=O)(NCC(c1cccnc1)N1CCOCC1)c1ccccc1 (configuration not stated) returned T cell HTS inactive, RPL19A-GFP yeast inactive, AGP1 TOR yeast inactive, CIT2 TOR yeast inactive, LAP4-GFP MLPCN inactive and MEP2 TOR yeast inactive.
`COc1ccccc1N(CC(=O)NCC1CCCO1)C(=O)CNS(=O)(=O)c1ccc(Cl)cc1` (configuration not stated) gave T cell HTS inactive, RPL19A-GFP yeast inactive, AGP1 TOR yeast inactive, CIT2 TOR yeast inactive, LAP4-GFP MLPCN inactive and MEP2 TOR yeast inactive.
For N=c1c(C(=O)NC2CCCC2)cc2c(=O)n3ccccc3nc2n1C1CCCC1 the results were T cell HTS inactive, RPL19A-GFP yeast 16[may fluoresce violet], AGP1 TOR yeast inconclusive, CIT2 TOR yeast inconclusive, LAP4-GFP MLPCN inactive and MEP2 TOR yeast 308[may fluoresce violet].
`COc1ccc(Nc2cc(C)nc(NCc3ccccc3)n2)cc1` gave T cell HTS inactive, RPL19A-GFP yeast inactive, AGP1 TOR yeast inactive, CIT2 TOR yeast inactive, LAP4-GFP MLPCN inactive and MEP2 TOR yeast inactive.
Cc1cccc(OCC(=O)NCCNC(=O)c2ccccn2)c1 was read as T cell HTS inactive, RPL19A-GFP yeast 31[may fluoresce violet], AGP1 TOR yeast inconclusive, CIT2 TOR yeast inconclusive, LAP4-GFP MLPCN inconclusive and MEP2 TOR yeast inconclusive.
Screening Cc1cc(=O)[nH]c(SCCCOc2ccc(F)cc2)n1 returned T cell HTS inactive, RPL19A-GFP yeast inactive, CIT2 TOR yeast inactive, LAP4-GFP MLPCN inactive and MEP2 TOR yeast inactive.
For Cc1cccc(C(=O)NNC(=O)c2cc3cc4ccccc4nc3s2)c1 the results were T cell HTS inactive, RPL19A-GFP yeast inactive, AGP1 TOR yeast inactive, CIT2 TOR yeast inactive, LAP4-GFP MLPCN inactive and MEP2 TOR yeast inactive.
For O=C(Cn1c(=O)n(-c2ccccc2)c(=O)c2sccc21)N1CCCC1 the results were T cell HTS inactive, RPL19A-GFP yeast 43[may fluoresce violet], AGP1 TOR yeast inconclusive, CIT2 TOR yeast inconclusive, LAP4-GFP MLPCN inactive and MEP2 TOR yeast 184[may fluoresce violet].
OCC(O)C1OC(Nc2ccc(Cl)cc2)C(O)C1O (configuration not stated) was read as T cell HTS inactive, RPL19A-GFP yeast inactive, AGP1 TOR yeast inconclusive, CIT2 TOR yeast inconclusive, LAP4-GFP MLPCN inactive and MEP2 TOR yeast 310[may fluoresce violet].
Cc1ccc(OCc2cc(C(=O)N3CCc4sccc4C3)no2)cc1C was read as T cell HTS inactive, RPL19A-GFP yeast inactive, AGP1 TOR yeast inactive, CIT2 TOR yeast inactive, LAP4-GFP MLPCN inactive and MEP2 TOR yeast inactive.
`Fc1ccc(C(c2nnnn2Cc2cccs2)N2CCN(C3CCCC3)CC2)cc1` (configuration not stated) gave T cell HTS inactive, RPL19A-GFP yeast inactive, AGP1 TOR yeast inactive, CIT2 TOR yeast inactive, LAP4-GFP MLPCN inactive and MEP2 TOR yeast inactive.
`CC(C)[C@H](NC(=O)c1ccco1)C(=O)OCC(=O)Nc1ccc(Cl)c(S(=O)(=O)N(C)C)c1` gave T cell HTS inactive, RPL19A-GFP yeast 21[may fluoresce violet], AGP1 TOR yeast inconclusive, CIT2 TOR yeast inconclusive, LAP4-GFP MLPCN inactive and MEP2 TOR yeast 178[may fluoresce violet].
For COC(=O)c1cc(NC(=O)c2c(Cl)nc3sccn23)cc(C(=O)OC)c1 the results were T cell HTS inactive, RPL19A-GFP yeast inactive, AGP1 TOR yeast inactive, CIT2 TOR yeast inactive, LAP4-GFP MLPCN inactive and MEP2 TOR yeast 188.
For Cc1ccc2nc3c(cc(C(=O)NCCN4CCOCC4)c(=N)n3CCCN3CCOCC3)c(=O)n2c1 the results were T cell HTS inactive, RPL19A-GFP yeast inactive, AGP1 TOR yeast inactive, CIT2 TOR yeast inactive, LAP4-GFP MLPCN inactive and MEP2 TOR yeast inactive.
Cc1nnsc1S(=O)(=O)c1ccccc1 was read as T cell HTS inactive, RPL19A-GFP yeast inactive, AGP1 TOR yeast inactive, CIT2 TOR yeast inactive, LAP4-GFP MLPCN inactive and MEP2 TOR yeast inactive.
`O=C(Cc1ccc(Cl)cc1)Nc1ccc(Br)cn1` gave T cell HTS inactive, RPL19A-GFP yeast inactive, AGP1 TOR yeast inactive, CIT2 TOR yeast inactive, LAP4-GFP MLPCN inactive and MEP2 TOR yeast 187.
Cc1cccc(C(CC(=O)O)n2cccc2)c1 (configuration not stated) was read as T cell HTS inactive, RPL19A-GFP yeast inactive, AGP1 TOR yeast inconclusive, CIT2 TOR yeast inconclusive, LAP4-GFP MLPCN inactive and MEP2 TOR yeast 401[may fluoresce violet].
Screening CCOc1cc(/C=C2\NC(=S)N(c3c(C)n(C)n(-c4ccccc4)c3=O)C2=O)ccc1O returned T cell HTS inactive, RPL19A-GFP yeast inactive, AGP1 TOR yeast inactive, CIT2 TOR yeast inactive, LAP4-GFP MLPCN inactive and MEP2 TOR yeast inactive.
For CCc1cc(C(=O)Cc2ccccn2)c(O)cc1O the results were T cell HTS inactive, RPL19A-GFP yeast inactive, AGP1 TOR yeast inactive, CIT2 TOR yeast inconclusive, LAP4-GFP MLPCN inactive and MEP2 TOR yeast 270[may fluoresce violet].
Screening Nc1ccc2c(c1)C(=O)c1ccccc1-2 returned T cell HTS inactive, RPL19A-GFP yeast inactive, AGP1 TOR yeast inactive, CIT2 TOR yeast inactive, LAP4-GFP MLPCN inactive and MEP2 TOR yeast inactive.
`Cc1ccc(CCN2CC(C(=O)NCCCN3CCCCCC3)CC2=O)cc1` (configuration not stated) gave T cell HTS inactive, RPL19A-GFP yeast inactive, CIT2 TOR yeast inconclusive, LAP4-GFP MLPCN inactive and MEP2 TOR yeast 184[may fluoresce violet].
`COc1cc(OC)cc(C(=O)NCC(=O)OCC(=O)C(C)(C)C)c1` gave T cell HTS inactive, RPL19A-GFP yeast inactive, AGP1 TOR yeast inactive, CIT2 TOR yeast inconclusive, LAP4-GFP MLPCN inactive and MEP2 TOR yeast 484[may fluoresce violet].
Cc1nn(C)c(C)c1C1C(C#N)=C(N)Oc2n[nH]c(C)c21 (configuration not stated) was read as T cell HTS inactive, RPL19A-GFP yeast inactive, AGP1 TOR yeast inactive, CIT2 TOR yeast inactive, LAP4-GFP MLPCN inactive and MEP2 TOR yeast inactive.
For CC(C(=O)OCC(=O)NC1CCCCC1)N1C(=O)c2ccccc2C1=O (configuration not stated) the results were T cell HTS inactive, RPL19A-GFP yeast inactive, AGP1 TOR yeast inactive, CIT2 TOR yeast inactive, LAP4-GFP MLPCN inactive and MEP2 TOR yeast inactive.
N=c1c(C(=O)NCc2ccco2)cc2c(=O)n3ccccc3nc2n1C1CCCC1 was read as T cell HTS inactive, RPL19A-GFP yeast inactive, AGP1 TOR yeast inactive, CIT2 TOR yeast inconclusive, LAP4-GFP MLPCN inactive and MEP2 TOR yeast 269[may fluoresce violet].
